Data reported in ChEMBL document CHEMBL1135455, “3-Aminopyrrolidinone farnesyltransferase inhibitors: design of macrocyclic compounds with improved pharmacokinetics and excellent cell potency” (J Med Chem, 2002).

Key:
[1] = target: T1, Cytochrome P450 3A4 (Homo sapiens, UniProt P08684); assay: (§1) Inhibition of human Cytochrome P450 3A4 by macrocycles
[2] = target: T2, Protein farnesyltransferase (Rattus norvegicus, UniProt Q02293+Q04631); assay: Inhibition of Farnesyltransferase in cells, evaluated in a radiotracer assay for farnesyltransferase inhibition (CRAFTI), in cultured H-ras-transformed Rat cells
[3] = target: T3, Protein farnesyltransferase (Homo sapiens, UniProt P49354+P49356); assay: Inhibition of human farnesyltransferase in an enzyme assay.
[4] = target: T3, Protein farnesyltransferase; assay: Inhibition of HDJ2 farnesylation in PSN-1 cells over 7 hr assay in the presence of 50% human serum.; format: functional, cell-based
[5] = Pharmacokinetic data at 0.5 mg/kg dose given to dogs intravenously.; format: ADME, organism-based, Canis lupus familiaris; set-up: dose 0.5 mg/kg, route intravenous; conditions: dog, iv; for half-life / Vd: in vivo; for Vd: read-out: Vdss; for clearance: plasma, read-out: Clp
Summary of the method: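 Compound was given intravenously in DMSO to two dogs, in some cases as a mixture with five other compounds. Plasma levels were measured by LC-MS.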

[6] = target: T3, Protein farnesyltransferase; assay: Inhibition of Farnesyltransferase at 10 pM enzyme concentration
[7] = target: Geranylgeranyl transferase type I (Homo sapiens, UniProt P49354+P53609); assay: Inhibitory activity against geranylgeranyl transferase; format: protein-complex assay
[8] = target: T3, Protein farnesyltransferase; assay: Inhibition of HDJ2 farnesylation in PSN-1 cells over 7 hr assay; format: functional, cell-based
[9] = Oral bioavailability of active FTIs in dogs; format: ADME, organism-based, Canis lupus familiaris; conditions: dog, in vivo
[10] = Pharmacokinetic data for dose given to dogs intravenously (oral PK study in parentheses); format: ADME, organism-based, Canis lupus familiaris; conditions: dog, in vivo
Summary of the method: (§2)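 Dogs, two per compound, dosed intravenously in DMSO or orally as a 0.5% methocellulose suspension. Some compounds were given intravenously as a cassette with five other compounds. Plasma levels were quantitated by LCMS.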

[11] = Pharmacokinetic data at 1 mg/kg dose given to dogs intravenously; format: ADME, organism-based, Canis lupus familiaris; set-up: dose 1 mg/kg, route intravenous; conditions: dog, iv; summary of the method: as §2
[12] = suboptimal plasma half-life caused a10% prolongation of QTc interval in dogs at a plasma level of […]; format: ADME, organism-based, Canis lupus familiaris; conditions: dog
[13] = target: T2, Protein farnesyltransferase; assay: Inhibition of Farnesyltransferase in H-ras-transformed Rat cells by radiotracer assay (CRAFTI)
[14] = target: T3, Protein farnesyltransferase; assay: Inhibition of HDJ2 farnesylation in PSN-1 cells over 7 hr assay in the presence of 50% human serum; format: functional, cell-based
[15] = target: T3, Protein farnesyltransferase; assay: Inhibition of Farnesyltransferase at 10 pM enzyme concentration; remark: listed apart in the source
[16] = Clearance in dog (dose 1 mg/kg i.v.); conditions: plasma, iv
[17] = Bioavailability in dog (dose 1 mg/kg i.v.); conditions: in vivo, iv
[18] = target: T1, Cytochrome P450 3A4; assay: as §1; format: ADME
Summary of the method: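 Pooled liver microsomes, dog (7) or human (8, 9), at 0.25 mg protein/mL were incubated 10 min with 75 µM testosterone and an NADPH-generating system, with or without compound (0.05-100 µM). 6β-Hydroxytestosterone was quantified by LC-MS/MS against a cortisone internal standard. IC50 was taken from product formed relative to the control incubation.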

[19] = target: T1, Cytochrome P450 3A4; assay: Inhibition of dog Cytochrome P450 3A by macrocycles
[20] = target: Voltage-gated inwardly rectifying potassium channel KCNH2 (Homo sapiens, UniProt Q12809); assay: Inflection point affinity for binding to K+ channel HERG.; conditions: IP
Voltage-gated inwardly rectifying potassium channel KCNH2, sequence (Q12809 whole entry): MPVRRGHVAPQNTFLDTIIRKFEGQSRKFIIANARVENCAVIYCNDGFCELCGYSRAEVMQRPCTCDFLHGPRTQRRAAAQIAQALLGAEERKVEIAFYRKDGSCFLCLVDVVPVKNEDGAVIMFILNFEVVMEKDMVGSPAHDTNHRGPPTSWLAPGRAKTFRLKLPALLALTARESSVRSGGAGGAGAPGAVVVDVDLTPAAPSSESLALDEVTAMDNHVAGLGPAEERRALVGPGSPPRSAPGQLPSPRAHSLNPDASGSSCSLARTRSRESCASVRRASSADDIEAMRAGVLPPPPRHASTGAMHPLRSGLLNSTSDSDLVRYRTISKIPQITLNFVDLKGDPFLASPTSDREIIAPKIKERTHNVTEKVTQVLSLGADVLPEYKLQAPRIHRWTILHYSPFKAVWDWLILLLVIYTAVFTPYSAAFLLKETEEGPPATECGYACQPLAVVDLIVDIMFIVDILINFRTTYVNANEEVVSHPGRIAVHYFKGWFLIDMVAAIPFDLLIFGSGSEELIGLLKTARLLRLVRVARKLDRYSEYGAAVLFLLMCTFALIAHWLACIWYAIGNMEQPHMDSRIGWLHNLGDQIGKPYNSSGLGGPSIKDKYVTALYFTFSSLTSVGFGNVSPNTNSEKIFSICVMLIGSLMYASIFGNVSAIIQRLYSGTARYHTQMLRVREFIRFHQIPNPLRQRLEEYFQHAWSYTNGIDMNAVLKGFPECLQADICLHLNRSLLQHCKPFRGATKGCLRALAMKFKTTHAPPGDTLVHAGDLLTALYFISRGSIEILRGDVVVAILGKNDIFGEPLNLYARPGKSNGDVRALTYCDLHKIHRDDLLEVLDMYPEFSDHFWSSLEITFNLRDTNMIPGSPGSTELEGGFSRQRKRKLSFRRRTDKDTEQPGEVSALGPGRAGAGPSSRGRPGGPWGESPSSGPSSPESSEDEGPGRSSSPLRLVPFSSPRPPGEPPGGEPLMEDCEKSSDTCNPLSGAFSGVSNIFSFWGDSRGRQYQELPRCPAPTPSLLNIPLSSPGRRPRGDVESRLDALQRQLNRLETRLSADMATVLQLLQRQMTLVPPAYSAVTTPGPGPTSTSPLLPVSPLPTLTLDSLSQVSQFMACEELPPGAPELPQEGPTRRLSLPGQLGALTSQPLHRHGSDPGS

T1 sequence (P08684 whole entry): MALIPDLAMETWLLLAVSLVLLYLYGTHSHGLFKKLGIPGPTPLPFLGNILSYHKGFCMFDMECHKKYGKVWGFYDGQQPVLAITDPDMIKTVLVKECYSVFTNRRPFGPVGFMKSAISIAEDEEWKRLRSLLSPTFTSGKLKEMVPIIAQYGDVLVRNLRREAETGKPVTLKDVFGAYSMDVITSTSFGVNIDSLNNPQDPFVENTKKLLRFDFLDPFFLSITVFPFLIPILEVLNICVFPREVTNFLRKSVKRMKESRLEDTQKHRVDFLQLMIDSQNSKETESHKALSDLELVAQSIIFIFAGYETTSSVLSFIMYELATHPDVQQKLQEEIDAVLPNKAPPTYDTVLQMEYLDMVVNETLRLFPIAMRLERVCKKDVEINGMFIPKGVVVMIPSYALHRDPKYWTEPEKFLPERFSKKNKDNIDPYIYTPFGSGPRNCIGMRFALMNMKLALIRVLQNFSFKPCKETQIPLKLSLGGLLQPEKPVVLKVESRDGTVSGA

Compound	IC50 [2] [nM]	IC50 [3] [nM]	half-life [5] [h]	Vd [5] [L/kg]	clearance [5] [mL/min/kg]	IC50 [7] [nM]	other results
N#Cc1ccc2cc1Oc1cccc(c1)-c1ccccc1N1CCC(NCc3cncn3C2)C1=O (stereo unspecified)	0.032	1.3	0.88	0.61	8	810	IC50 [1]: < 50 nM; EC50 [4]: 0.58 nM; IC50 [6]: 0.06 nM; EC50 [8]: 0.67 nM
N#Cc1ccc2cc1Oc1ccc(Br)c(c1)CN1CCC(NCc3cncn3C2)C1=O (stereo unspecified)	0.19	1.4	1.6	0.53	3.2	9200	IC50 [1]: 6100 nM; EC50 [4]: 1 nM; EC50 [8]: 1.6 nM
CN1Cc2cncn2Cc2ccc(C#N)c(c2)Oc2ccc3cccc(c3c2)N2CCC1C2=O (stereo unspecified)	39	4.9	10.1	0.21	0.26	2200	IC50 [1]: 5000 nM
N#Cc1ccc(Cn2cncc2CN[C@H]2CCN(Cc3cccc(Cl)c3)C2=O)cc1	–	–	–	–	–	–	IC50 [1]: 1000 nM; bioavailability [9]: 81%; bioavailability [10]: 81%; half-life ([11]; in vivo): 1.1 h; Vd ([11]; in vivo, read-out: Vdss): 0.45 L/kg; clearance ([11]; plasma, read-out: Clp): 5.8 mL/min/kg; half-life [12]: 1.1 h
N#Cc1ccc2cc1Oc1cc(Cl)cc(c1)CN1CCC(NCc3cncn3C2)C1=O (stereo unspecified)	–	23	–	–	–	> 20000	IC50 [13]: 6.4 nM
N#Cc1ccc2cc1Oc1ccc3c(c1)[C@@H](CCO3)N1CC[C@H](NCc3cncn3C2)C1=O	1.8	–	–	–	–	–	–
N#Cc1ccc2cc1Oc1ccc3cccc(c3c1)N1CC[C@@H](NCc3cncn3C2)C1=O	4.4	1.6	–	–	–	–	–
CN1CCc2cncn2Cc2ccc(C#N)c(c2)Oc2ccc3cccc(c3c2)N2CC[C@@H]1C2=O	0.57	–	–	–	–	–	–
N#Cc1ccc2cc1Oc1cccc(c1)CN1CC[C@@H](NCc3cncn3C2)C1=O	0.66	–	–	–	–	–	EC50 [14]: 13 nM; IC50 [15]: 2 nM; EC50 [8]: 6.1 nM
N#Cc1ccc2cc1Oc1ccc3c(c1)[C@@H](CCO3)N1CC[C@@H](NCc3cncn3C2)C1=O	0.063	–	–	–	–	–	clearance [16]: 5.5 mL/min/kg; Vd [17]: 0.34 L/kg; half-life [17]: 0.9 h
N#Cc1ccc2cc1Oc1ccc3cccc(c3c1)N1CCN(CC1=O)Cc1cncn1C2	0.29	–	–	–	–	–	–
N#Cc1ccc2cc1Oc1ccc3cccc(c3c1)N1CC[C@H](NC(=O)Cc3cncn3C2)C1=O	6.8	–	1.7	0.19	1.5	–	IC50 [18]: 8100 nM
N#Cc1ccc2cc1Oc1ccc3c(c1)[C@H](CC3)N1CC[C@H](NCc3cncn3C2)C1=O	93	–	–	–	–	–	–
N#Cc1ccc2cc1Oc1ccc3cccc(c3c1)N1CC[C@@H](NC(=O)Cc3cncn3C2)C1=O	13	–	–	–	–	–	–
N#Cc1ccc2cc1Oc1cccc(c1)CN1CC[C@H](NCc3cncn3C2)C1=O	–	54	–	–	–	–	IC50 [13]: 13 nM
CN1CCc2cncn2Cc2ccc(C#N)c(c2)Oc2ccc3cccc(c3c2)N2CC[C@H]1C2=O	0.21	–	1.9	0.25	1.4	–	–
N#Cc1ccc2cc1Oc1ccc3c(c1)[C@@H](CC3)N1CC[C@@H](NCc3cncn3C2)C1=O	0.22	–	1.7	0.27	2.1	–	IC50 [1]: 6600 nM; IC50 [19]: 10400 nM
N#Cc1ccc2cc1Oc1ccc3c(c1)[C@@H](CCC3)N1CC[C@H](NCc3cncn3C2)C1=O	0.21	1.5	–	–	–	2200	EC50 [4]: 4.4 nM; EC50 [8]: 3 nM
N#Cc1ccc2cc1Oc1ccc3c(c1)[C@H](CC3)N1CC[C@@H](NCc3cncn3C2)C1=O	41	–	4.2	0.5	1.3	–	IC50 [1]: 2800 nM; IC50 [19]: 14800 nM
N#Cc1ccc2cc1Oc1ccc3cccc(c3c1)N1CC[C@H](NCc3cncn3C2)C1=O	3.8	–	–	–	–	–	EC50 [4]: 130 nM; EC50 [8]: 48 nM
CN1Cc2cncn2Cc2ccc(C#N)c(c2)Oc2ccc3c(c2)C(CC3)N2CCC1C2=O (stereo unspecified)	0.64	1.4	–	–	–	> 20000	IC50 [20]: 2600 nM
N#Cc1ccc2cc1Oc1cccc(c1)C(c1cccc(Cl)c1)N1CCC(NCc3cncn3C2)C1=O (single isomer, unassigned; diastereomer A)	–	25	–	–	–	820	IC50 [13]: 210 nM
CC1c2ccc(C#N)c(c2)Oc2cccc(c2)CN2CCC(NCc3cncn31)C2=O (single isomer, unassigned; diastereomer A)	74	170	–	–	–	> 20000	–
N#Cc1ccc2cc1Oc1cccc(c1)C(c1ccccc1)N1CCC(NCc3cncn3C2)C1=O (single isomer, unassigned; diastereomer B)	–	10	–	–	–	5800	IC50 [13]: 34 nM
N#Cc1ccc2cc1Oc1cccc(c1)C(c1cccc(Cl)c1)N1CCC(NCc3cncn3C2)C1=O (single isomer, unassigned; diastereomer B)	200	2.5	–	–	–	7000	–
CC1c2ccc(C#N)c(c2)Oc2cccc(c2)CN2CCC(NCc3cncn31)C2=O (single isomer, unassigned; diastereomer B)	0.87	1.9	0.78	0.69	12	–	IC50 [19]: 6100 nM
N#Cc1ccc2cc1Oc1cccc(c1)C(c1ccccc1)N1CCC(NCc3cncn3C2)C1=O (stereo in doubt; 26A)	230	58	–	–	–	1600	–
N#Cc1ccc2cc1Oc1ccc3cccc(c3c1)N1CCC(NCCc3cncn3C2)C1=O (stereo in doubt; 66)	0.32	–	–	–	–	–	IC50 [1]: 6000 nM; clearance [16]: 3.9 mL/min/kg; Vd [17]: 0.57 L/kg; bioavailability [17]: 92%; half-life [17]: 2 h; EC50 [4]: 7.5 nM; IC50 [15]: 0.19 nM; EC50 [8]: 4.3 nM; IC50 [19]: 600 nM
N#Cc1ccc2cc1Oc1ccc3cccc(c3c1)N1CCC(NCCc3cncn3C2)C1=O (stereo in doubt; 67)	0.44	–	–	–	–	–	–
N#Cc1ccc2cc1Oc1ccc3c(c1)[C@@H](CCC3)N1CC[C@@H](NCc3cncn3C2)C1=O [(1R,5R)-30-OXO-19-OXA-2,6,10,12-TETRAAZAHEXACYCLO[18.6.2.1^{2,5}.1^{14,18}.0^{8,12}.0^{23,27}]TRIACONTA-8,10,14(29),15,17,20(28),21,23(27)-OCTAENE-17-CARBONITRILE (STRUCTURAL MIX)]	0.054	< 1	0.48	0.36	7.3	390	EC50 [14]: 0.25 nM; EC50 [8]: 0.18 nM
